Laboratory results taken from the M2OR odorant receptor database.
Substitutions are numbered along the chain they refer to.

Assays:
Conditions in all cases: stereoisomer not certain
OR1N2 = test system: T1, OR1N2
T1 sequence (whole entry): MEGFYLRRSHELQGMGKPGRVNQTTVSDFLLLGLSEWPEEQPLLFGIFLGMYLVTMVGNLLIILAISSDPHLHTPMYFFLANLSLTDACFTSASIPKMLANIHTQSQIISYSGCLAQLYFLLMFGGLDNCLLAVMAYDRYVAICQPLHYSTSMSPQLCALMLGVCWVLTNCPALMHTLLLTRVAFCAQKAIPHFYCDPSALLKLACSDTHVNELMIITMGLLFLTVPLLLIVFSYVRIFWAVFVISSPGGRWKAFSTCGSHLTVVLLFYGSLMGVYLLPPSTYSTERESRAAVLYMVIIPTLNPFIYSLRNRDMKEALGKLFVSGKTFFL
How it was run: (§1)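 Transient luciferase assays in mammalian cell lines were common, though methods varied by source. The values come from published papers and their supplementary material, with extra details from the original authors when needed. Responsive refers to a measured signal the original authors judged statistically different from baseline, and non-responsive (inactive) to the remainder.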

OR1Q1 (Homo sapiens) = target: T2, OR1Q1 (Homo sapiens) (UniProt Q15612)
T2 sequence (whole entry): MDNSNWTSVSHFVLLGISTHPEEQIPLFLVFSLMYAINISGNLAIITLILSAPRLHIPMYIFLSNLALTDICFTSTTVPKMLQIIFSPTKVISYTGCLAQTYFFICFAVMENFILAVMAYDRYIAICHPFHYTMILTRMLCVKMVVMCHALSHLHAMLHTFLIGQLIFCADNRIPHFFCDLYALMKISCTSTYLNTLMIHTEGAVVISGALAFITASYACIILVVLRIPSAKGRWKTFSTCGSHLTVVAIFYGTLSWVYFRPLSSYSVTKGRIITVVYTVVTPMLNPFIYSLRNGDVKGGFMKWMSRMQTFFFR
How it was run: as §1

OR1Q1 = test system: T3, OR1Q1
T3 sequence (whole entry): T2 sequence (whole entry) with Q24R, I163M
How it was run: as §1

OR1S1 (Homo sapiens) = target: T4, OR1S1 (Homo sapiens) (UniProt Q8NH92)
T4 sequence (whole entry): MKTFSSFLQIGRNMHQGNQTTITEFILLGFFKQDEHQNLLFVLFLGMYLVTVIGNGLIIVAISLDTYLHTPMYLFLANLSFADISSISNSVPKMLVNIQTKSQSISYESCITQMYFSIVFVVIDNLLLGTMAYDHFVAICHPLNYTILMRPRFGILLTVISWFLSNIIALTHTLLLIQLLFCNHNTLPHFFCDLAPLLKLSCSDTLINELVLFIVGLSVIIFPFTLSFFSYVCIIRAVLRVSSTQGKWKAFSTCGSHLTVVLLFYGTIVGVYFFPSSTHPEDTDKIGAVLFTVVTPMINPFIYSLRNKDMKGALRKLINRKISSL
How it was run: as §1

OR1S2 (Homo sapiens) = target: T5, OR1S2 (Homo sapiens) (UniProt Q8NGQ3)
T5 sequence (whole entry): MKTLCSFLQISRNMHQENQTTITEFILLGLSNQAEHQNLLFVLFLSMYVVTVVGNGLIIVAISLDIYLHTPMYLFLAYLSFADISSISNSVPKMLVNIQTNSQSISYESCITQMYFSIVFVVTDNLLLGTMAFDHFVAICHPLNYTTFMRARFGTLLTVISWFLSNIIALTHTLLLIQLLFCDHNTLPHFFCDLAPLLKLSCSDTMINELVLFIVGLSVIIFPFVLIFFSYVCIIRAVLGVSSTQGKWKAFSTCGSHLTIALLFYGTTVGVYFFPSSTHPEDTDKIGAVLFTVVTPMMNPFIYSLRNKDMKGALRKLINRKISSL
How it was run: as §1

OR1S2 E17G = test system: T6, OR1S2 E17G
T6 sequence (whole entry): T5 sequence (whole entry) with E17G
How it was run: as §1

OR1S2 V225T G240R = test system: T7, OR1S2 V225T G240R
T7 sequence (whole entry): T5 sequence (whole entry) with V225T, G240R
How it was run: as §1

OR2A1 (Homo sapiens) = target: T8, OR2A1 (Homo sapiens) (UniProt Q8NGT9)
T8 sequence (whole entry): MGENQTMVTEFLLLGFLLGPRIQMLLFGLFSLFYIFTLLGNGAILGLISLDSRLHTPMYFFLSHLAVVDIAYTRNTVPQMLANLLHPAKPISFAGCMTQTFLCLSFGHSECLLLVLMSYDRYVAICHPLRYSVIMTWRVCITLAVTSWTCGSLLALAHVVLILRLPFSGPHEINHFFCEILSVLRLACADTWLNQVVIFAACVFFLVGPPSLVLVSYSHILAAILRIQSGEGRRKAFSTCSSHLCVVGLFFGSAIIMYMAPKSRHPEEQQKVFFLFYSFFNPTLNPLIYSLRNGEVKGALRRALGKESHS
How it was run: as §1

OR2A1 S168C = test system: T9, OR2A1 S168C
T9 sequence (whole entry): T8 sequence (whole entry) with S168C
How it was run: as §1

OR1P1 (Homo sapiens) = OR1P1 (Homo sapiens) (UniProt Q8NH06)
Sequence of OR1P1 (Homo sapiens) (Q8NH06 whole entry K185A): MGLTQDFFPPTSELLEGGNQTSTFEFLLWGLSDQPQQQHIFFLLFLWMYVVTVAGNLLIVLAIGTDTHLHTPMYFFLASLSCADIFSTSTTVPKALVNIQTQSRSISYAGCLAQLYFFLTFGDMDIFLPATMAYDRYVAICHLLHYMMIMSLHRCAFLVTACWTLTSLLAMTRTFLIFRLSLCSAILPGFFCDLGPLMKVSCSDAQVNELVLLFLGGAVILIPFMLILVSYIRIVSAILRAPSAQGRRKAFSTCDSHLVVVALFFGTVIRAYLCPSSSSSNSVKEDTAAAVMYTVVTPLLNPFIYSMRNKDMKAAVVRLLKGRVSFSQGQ
How it was run: as §1

Measured: odorant receptor agonist call;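 note: active if original authors judged signal statistically different from baseline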

CC1=C(O)C(=O)C(C)O1 (stereo unspecified)
not listed: OR1P1 (Homo sapiens)
inactive: all other assays above

CCCCCCCCCCCC(=O)O
inactive: OR2A1 (Homo sapiens)

CCCCCCCC(=O)OCC
inactive: OR2A1 (Homo sapiens)

CCCCOCC(C)O (stereo unspecified)
inactive: OR2A1 (Homo sapiens)

CCCCCCC=CCCC=O
not listed: OR1P1 (Homo sapiens)
inactive: all other assays above

CCCCCCCCCCCCO
inactive: OR2A1 (Homo sapiens)

CCCC(S)CCOC(C)=O (stereo unspecified)
not listed: OR1P1 (Homo sapiens)
inactive: all other assays above

CCCCCCCCCCCCCC(=O)OC
inactive: OR2A1 (Homo sapiens)

CC1CCCCCCCCCCCCC(=O)C1 (stereo unspecified)
inactive: OR1N2 | OR1P1 (Homo sapiens) | OR1Q1 (Homo sapiens) | OR1S1 (Homo sapiens) | OR1S2 (Homo sapiens) | OR2A1 (Homo sapiens)

CCC1OC(C)=C(O)C1=O (stereo unspecified)
not listed: OR1P1 (Homo sapiens)
inactive: all other assays above

CC(CO)CS (stereo unspecified)
inactive: OR1N2 | OR1Q1 (Homo sapiens) | OR1S1 (Homo sapiens) | OR1S2 (Homo sapiens) | OR2A1 (Homo sapiens)

COc1ccc2[nH]cc(CCNC(C)=O)c2c1
inactive: OR2A1 (Homo sapiens)

CC1=NC(C)C(C)S1 (stereo unspecified)
not listed: OR1P1 (Homo sapiens)
inactive: all other assays above

Cc1cnc(C)c(C)n1
not listed: OR1P1 (Homo sapiens)
inactive: all other assays above

CCC(S)C(C)CO (stereo unspecified)
inactive: OR1N2 | OR1Q1 (Homo sapiens) | OR1S1 (Homo sapiens) | OR1S2 (Homo sapiens) | OR2A1 (Homo sapiens)

CCCCC(S)C(C)CO (stereo unspecified)
inactive: OR1N2 | OR1Q1 (Homo sapiens) | OR1S1 (Homo sapiens) | OR1S2 (Homo sapiens) | OR2A1 (Homo sapiens)

CCCCCCCCO
inactive: OR2A1 (Homo sapiens)

CCCC(=O)CC
inactive: OR2A1 (Homo sapiens)

CCCCCC(=O)C(C)C(C)=O (stereo unspecified)
inactive: OR1N2 | OR1Q1 (Homo sapiens) | OR1S1 (Homo sapiens) | OR1S2 (Homo sapiens) | OR2A1 (Homo sapiens)

CCCCCC(S)C(C)CO (stereo unspecified)
inactive: OR1N2 | OR1Q1 (Homo sapiens) | OR1S1 (Homo sapiens) | OR1S2 (Homo sapiens) | OR2A1 (Homo sapiens)

CCC1OC(=O)C(O)=C1C (stereo unspecified)
not listed: OR1P1 (Homo sapiens)
inactive: all other assays above

CCCCCCCCCCCC(=O)OCC
inactive: OR2A1 (Homo sapiens)

CC(C)=CCCC(C)=CCO
inactive: OR2A1 (Homo sapiens)

CCCCCCCCCC(=O)OC
inactive: OR2A1 (Homo sapiens)

CC1=C(O)C(=O)OC1C (stereo unspecified)
not listed: OR1P1 (Homo sapiens)
inactive: all other assays above

CC(=O)c1c(C)c([N+](=O)[O-])c(C(C)(C)C)c([N+](=O)[O-])c1C
inactive: OR1N2 | OR1P1 (Homo sapiens) | OR1Q1 (Homo sapiens) | OR1S1 (Homo sapiens) | OR1S2 (Homo sapiens) | OR2A1 (Homo sapiens)

CCCCCCCC(=O)OC
inactive: OR2A1 (Homo sapiens)
